Laboratory results published in article PMC10524360 (Cell chemical biology, 2023).
“Also recorded” adds a separate entry of the source. Residues, ends and D or L forms follow the SMILES beside them. *: point of attachment. Cbz = O=C(OCc1ccccc1)*; CH2F = FC*

Tests used:
[1] = system: H460^C Cas9 cells; assay: cell death; format: cell-based, human; settings: for effect on cell death induced by co-treatment of FSEN1 and RSL3: H460^C Cas9, 5 μM RSL3 + 1 μM FSEN1, Z-VAD 10 μM, Nec1s 1 μM; for effect on cell death induced by co-treatment of FSEN1 and RSL3 / effect on cell death induced by DHA and FSEN1 together: Fer-1 2 μM, DFO 100 μM, idebenone 10 μM, tocopherol 10 μM; for minimal dose that achieves maximal synergy for inducing ferroptosis: checkerboard FSEN1 (0–15 μM) x RSL3 (0–15 μM)
Outline: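 H460C Cas9 cells get dose series of RSL3 or DHA with vehicle or 1 μM FSEN1, plus ferroptosis inhibitors where indicated (Fer-1 2 μM, DFO 100 μM, idebenone 10 μM, tocopherol 10 μM). Dead cells are stained with SYTOX Green and imaged on IncuCyte over 24 hr. Lethal fraction is dead/total cells, and its AUC is fit against concentration (variable slope) for EC50. Mean ± SEM, 2–3 biological replicates.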

[2] = system: H460^C GPX4^KO cells; assay: cell death; format: cell-based, human
Outline: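 Cells were seeded in triplicate at 1000–1500 cells/well (384-well) 24 h before treatment. Test compound was added in medium with 30 nM SYTOX Green, and the plates were imaged (IncuCyte, 37°C, 5% CO2) every 1.5 or 3 h over 24 h. Lethal fraction = SYTOX+/(SYTOX+ plus mCherry+) objects; AUC averaged over three biological replicates; EC50 from a variable-slope fit.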

[3] = metabolic stability in mouse liver microsomes; format: in vitro ADME; settings: mouse liver microsomes 0.5 mg/mL, 2 μM FSEN1
Outline: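 The test compound (2 μM) was incubated with 0.5 mg/mL mouse liver microsomes and 1.0 mM NADPH at 37°C, in triplicate, and sampled at 0, 5, 15, 30 and 45 min. Controls were no NADPH (negative) and 2 μM midazolam (positive). t1/2 = ln2/k; CLint = ln2/t1/2 × incubation volume/microsomal protein (μL/min/mg).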

[4] = system: A549 lung cancer cells; assay: RSL3-induced cell death in A549 cells; format: cell-based, human; settings: RSL3 with 1 μM FSEN1
[5] = system: A375 melanoma cells; assay: cell death in A375 cells; format: cell-based, human; settings: 1 μM FSEN1
Outline: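 Melanoma cells were treated with the test compound (1 μM), with 2 μM Fer-1 where indicated. Cell death was quantified as SYTOX Green-positive objects per mm2; mean ± SEM of two biological replicates.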

[6] = target: T1, FSP1 (Homo sapiens, UniProt Q9BRQ8); assay: FSP1 enzyme kinetics; format: biochemical
T1 sequence (Q9BRQ8 2-373 limits assumed): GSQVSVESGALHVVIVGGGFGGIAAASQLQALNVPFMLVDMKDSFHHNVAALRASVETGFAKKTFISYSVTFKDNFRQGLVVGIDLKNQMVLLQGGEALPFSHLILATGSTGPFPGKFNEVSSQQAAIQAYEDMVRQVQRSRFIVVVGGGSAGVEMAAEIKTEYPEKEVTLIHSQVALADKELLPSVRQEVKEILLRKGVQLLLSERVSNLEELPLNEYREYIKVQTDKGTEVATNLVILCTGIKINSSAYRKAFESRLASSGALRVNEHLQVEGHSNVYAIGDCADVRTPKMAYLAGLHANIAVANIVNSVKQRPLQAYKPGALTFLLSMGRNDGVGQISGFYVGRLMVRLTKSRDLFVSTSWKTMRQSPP
Outline: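 His-tagged human FSP1 (expressed in E. coli, Ni-NTA purified) in PBS was preincubated 30 min at RT with the test compound. NADH series: 25 nM enzyme, 10 μM CoQ-coumarin, 1–50 μM NADH, 50–500 nM compound. CoQ-coumarin series: 6.25 nM enzyme, 1–30 μM CoQ-coumarin, 200 μM NADH, 12.5–125 nM compound. Fluorescence (Ex 405/Em 475 nm) read every 15 s at RT; three biological replicates; Vmax and Km by nonlinear regression.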

[7] = system: FSP1^KO cells overexpressing mFSP1; assay: RSL3-induced ferroptosis in FSP1 knockout cells overexpressing mouse FSP1; format: cell-based, human
Outline: (§1)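 H460C knockout cells (mFSP1-overexpressing where stated) were seeded at 1500 cells/well in 384-well plates 24 h before treatment. Drug-containing medium with 30 nM SYTOX Green was added and cells were imaged in an IncuCyte at 37°C, 5% CO2 every 4 h for 24 h. Lethal fraction = SYTOX+/(SYTOX+ plus mCherry+) objects; AUC was fitted to a variable-slope curve for EC50.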

[8] = target: NQO1 (Homo sapiens, UniProt P15559); assay: in vitro NQO1 CoQ1 oxidoreductase activity assay; format: biochemical; settings: increasing concentrations of FSEN1
Chain of NQO1 (P15559 2-274 limits assumed): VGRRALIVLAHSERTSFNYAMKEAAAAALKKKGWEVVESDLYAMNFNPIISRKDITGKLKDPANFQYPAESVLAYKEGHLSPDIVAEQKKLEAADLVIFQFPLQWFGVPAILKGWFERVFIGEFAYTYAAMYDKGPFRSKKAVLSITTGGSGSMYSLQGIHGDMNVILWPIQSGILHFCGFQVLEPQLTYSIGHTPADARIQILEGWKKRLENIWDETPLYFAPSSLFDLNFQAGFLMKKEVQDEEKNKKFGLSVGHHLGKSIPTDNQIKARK

[9] = system: H460^C FSP1^KO cells; assay: cell death; format: cell-based, human; settings: for cell death, single agent: 24 h library screen, 40 μM compounds
Outline: as §1

[10] = system: H460^C Cas9 cells; assay: lipid peroxidation assay; format: cell-based, human; settings: 1 μM FSEN1 with 200 nM RSL3
Outline: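 Cells in 6-well plates were treated 5 h with 200 nM RSL3 ± 1 μM test compound. They were washed in DPBS with Ca/Mg, labelled with BODIPY 581/591 C11 and trypsinised. Green fluorescence was measured by flow cytometry (FITC channel, >10,000 cells). Mean ± SD of n=3; one-way ANOVA with Tukey's test.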

[11] = target: T2, purified mFSP1 (Mus musculus, UniProt Q8BUE4); assay: in vitro mFSP1 CoQ1 oxidoreductase activity assay; format: biochemical; settings: 125 nM mFSP1
T2 sequence (Q8BUE4 2-380 isoform Q8BUE4-2 limits assumed): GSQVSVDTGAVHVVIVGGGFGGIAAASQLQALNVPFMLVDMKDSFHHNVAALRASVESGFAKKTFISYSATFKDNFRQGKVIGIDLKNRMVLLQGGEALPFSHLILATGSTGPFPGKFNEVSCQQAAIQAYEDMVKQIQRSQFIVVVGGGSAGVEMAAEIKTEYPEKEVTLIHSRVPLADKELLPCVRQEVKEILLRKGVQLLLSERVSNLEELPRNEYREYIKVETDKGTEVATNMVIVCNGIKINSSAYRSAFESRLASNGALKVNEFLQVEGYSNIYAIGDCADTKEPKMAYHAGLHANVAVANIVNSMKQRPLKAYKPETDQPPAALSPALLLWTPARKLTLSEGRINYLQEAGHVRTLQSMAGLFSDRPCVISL
Outline: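 Purified enzyme in PBS was shaken briefly with the test compound (DMSO) and preincubated 30 min at RT. A 2X NADH/CoQ1 mix started the reaction; final 400 μM CoQ1, 500 μM NADH, 0.01–20 μM compound. Mouse FSP1 was used at 125 nM to match the specific activity of 12.5 nM human FSP1. Absorbance at 355 nm was read every 2.5 min; percent activity was used for IC50.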

[12] = in vivo pharmacokinetics in mice; parameters: species or system BALB/c mice; settings: single 20 mg/kg I.P. dose
Outline: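 Mice (20–25 g) were group-housed five per cage at 22°C on a 12 h light/dark cycle. Each received a single 20 mg/kg intraperitoneal dose in a vehicle containing 20% DMSO, 20% ethanol and 20% PEG40. Plasma Cmax and elimination half-life are reported as median (IQR), n=5.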

tocopherol
effect on cell death induced by co-treatment of FSEN1 and RSL3 [1]: blocked
effect on cell death induced by DHA and FSEN1 together ([1]; H460^C cells, 1 μM FSEN1): strongly suppressed

COC(=O)C[C@H](NC(=O)[C@H](C)NC(=O)[C@@H](NC(=O)OCc1ccccc1)C(C)C)C(=O)CF [Z-VAD-FMK] (Cbz-Val-Ala-Asp(OMe)-CH2F)
effect on cell death induced by co-treatment of FSEN1 and RSL3 [1]: no effect

CC(=O)N(O)CCCCCNC(=O)CCC(=O)N(O)CCCCCNC(=O)CCC(=O)N(O)CCCCCN [DFO, deferoxamine]
effect on cell death induced by co-treatment of FSEN1 and RSL3 [1]: blocked
effect on cell death induced by DHA and FSEN1 together ([1]; H460^C cells, 1 μM FSEN1): completely suppressed

Cc1ccc(-c2c(C#N)c(N)n3c(nc4ccccc43)c2C#N)cc1 [iFSP1, reference compound]
cell death, single agent ([1]; H460^C Cas9 cells): not in the H460^C Cas9 cells
cell death, single agent [2]: selectively triggered cell death

COc1ccc(N2CCN(Cc3cn4c(-c5ccc(Br)cc5)nnc4s3)CC2)cc1 [FSEN1]
intrinsic clearance (CLint) [3]: 11.54 μL/min/mg protein
sensitizing effect on ferroptosis induction [4]: particularly large sensitizing effect
sensitization to cell death induced by GPX4 inhibitors RSL3 and ML162 ([1]; H460^C Cas9 cells, 1 μM FSEN1): sensitized
sensitization to cell death induced by DHA and FINO2 ([1]; H460^C cells, 1 μM FSEN1): strongly sensitized
minimal dose that achieves maximal synergy for inducing ferroptosis ([1]; H460^C Cas9 cells): 0.55 µM
ferroptosis in the absence of an RSL3 co-treatment [5]: induced a small amount of ferroptosis
change in Kcat values ([6]; as FSEN1 concentrations increased): decrease
mechanism of FSP1 inhibition ([6]; varied NADH and CoQ-coumarin, parallel Lineweaver-Burke slopes): uncompetitive inhibitor
EC50 ([2]; read-out: EC50 for triggering cell death, lethal fraction (AUC) over 24 hr): 0.0694 µM
effect on ferroptosis sensitivity (RSL3) ([7]; FSP1^KO cells overexpressing mFSP1, 1 μM FSEN1): no effect
effect on sensitivity to RSL3 ([7]; FSP1^KO cells overexpressing mFSP1, FSEN1 up to 15 μM): no effect
effect on CoQ oxidoreductase activity of NQO1 [8]: no effect
additional sensitization to DHA and FINO2 induced cell death ([9]; FSP1^KO cells, 1 μM FSEN1): no additional sensitizing effect
effect on sensitivity to RSL3-induced cell death ([9]; H460^C FSP1^KO cells, 1 μM FSEN1): did not result in any additional sensitization; also recorded: no effect
lipid peroxidation (BODIPY C11) [10]: sensitized cells to lipid peroxidation
effect on CoQ1 oxidoreductase activity of purified mFSP1 [11]: no effect
median elimination half-life ([12]; n=5, IQR 6.1 – 8.8): 8.0 h
median maximum plasma concentration ([12]; n=5, IQR 71.0–123.0): 97.6 ng/mL

COC1=C(OC)C(=O)C(CCCCCCCCCCO)=C(C)C1=O [idebenone]
effect on cell death induced by co-treatment of FSEN1 and RSL3 [1]: blocked
effect on cell death induced by DHA and FSEN1 together ([1]; H460^C cells, 1 μM FSEN1): strongly suppressed

COC(=O)c1ccc([C@@H]2c3[nH]c4ccccc4c3C[C@@H](C(=O)OC)N2C(=O)CCl)cc1 [RSL3]
cell death, single agent ([1]; H460^C Cas9 cells): not the H460^C Cas9 cells
minimal dose that achieves maximal synergy for inducing ferroptosis ([1]; H460^C Cas9 cells): 0.55 µM
cell death, single agent ([9]; H460^C FSP1^KO cells): cytotoxic

CN1C(=O)NC(Cc2c[nH]c3c(Cl)cccc23)C1=O (centres unmarked) [Nec1s]
effect on cell death induced by co-treatment of FSEN1 and RSL3 [1]: no effect

C[C@H]1[C@@H](O)O[C@@H]2O[C@@]3(C)CC[C@H]4[C@H](C)CC[C@@H]1[C@@]24OO3 [DHA, dihydroartemisinin, reference compound]
cell death, single agent ([1]; H460^C Cas9 cells): induced minimal amounts of ferroptosis on its own
cell death, single agent ([9]; H460^C FSP1^KO cells): selectively induced cell death

CCOC(=O)c1ccc(NC2CCCCC2)c(N)c1 [Fer-1, ferrostatin-1]
effect on cell death induced by co-treatment of FSEN1 and RSL3 [1]: blocked
effect on cell death induced by DHA and FSEN1 together ([1]; H460^C cells, 1 μM FSEN1): strongly suppressed
